The source made the active and inactive calls. No cut-off for these calls is given here.
Assays:
[1] = Cytotoxicity against human PANC1 cells in nutrient-deprived medium after 24 hrs by WST-8 assay; type: functional, PANC-1
In short: (§1)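 PANC-1 cells were seeded at 1.5 × 10^4/well and grown 24 h in DMEM at 37 °C, 5% CO2. They were washed with D-PBS, then exposed to serial dilutions in DMEM or NDM for 24 h, with control and blank wells. Viability was read by WST-8 (10% in DMEM, 3 h, A450), averaged over three wells: (test−blank)/(control−blank)×100.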

[2] = tested on: PANC-1; test: Ratio of arctigenin PC50 to compound PC50 for human PANC1 cells; type: functional
[3] = tested on: PANC-1; test: Induction of apoptosis in human PANC1 cells in nutrient-deprived medium assessed as translocation of phosphatidylserine to external surface at 1 uM after 12 hrs by Annexin V-FITC/propidium iodide staining-based fluorescence microscopy; type: functional, cell-based
[4] = molecular target: T1, Caspase-3 (Homo sapiens) (UniProt P42574); test: Induction of caspase3 (unknown origin) cleavage after 4 hrs by Western blotting analysis in presence of nutrient-deprived medium
T1 sequence (whole entry): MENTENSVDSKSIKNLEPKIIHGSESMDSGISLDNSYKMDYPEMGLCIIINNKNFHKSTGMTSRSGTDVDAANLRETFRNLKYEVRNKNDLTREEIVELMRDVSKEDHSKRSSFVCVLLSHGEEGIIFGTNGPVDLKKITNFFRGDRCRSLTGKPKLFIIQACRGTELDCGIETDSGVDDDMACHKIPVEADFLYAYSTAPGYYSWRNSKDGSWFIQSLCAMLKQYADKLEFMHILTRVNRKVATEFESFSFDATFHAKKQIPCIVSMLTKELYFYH
In short: (§2)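 Proteins were separated by SDS-PAGE (0.1% SDS) and transferred to PVDF. Membranes were blocked, washed in PBS with 0.1% polysorbate 20, and incubated overnight at room temperature with primary antibodies. HRP-conjugated secondary antibody was applied for 45 min at room temperature, and bands were detected by enhanced chemiluminescence.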

[5] = molecular target: T1, Caspase-3 (Homo sapiens); test: Induction of caspase3 (unknown origin) cleavage after 4 hrs by Western blotting analysis in presence of DMEM; in short: as §2
[6] = species: Homo sapiens; test: Inhibition of AKT (unknown origin) phosphorylation at T308 at 1 to 100 uM after 4 hrs by Western blotting analysis in presence of nutrient-deprived medium; in short: as §2
[7] = species: Homo sapiens; test: Inhibition of AKT (unknown origin) phosphorylation at S437 at 1 to 100 uM after 4 hrs by Western blotting analysis in presence of nutrient-deprived medium; in short: as §2
[8] = species: Homo sapiens; test: Inhibition of AKT (unknown origin) phosphorylation at S437 at 100 uM after 4 hrs by Western blotting analysis in presence of DMEM; in short: as §2
[9] = species: Homo sapiens; test: Inhibition of AKT (unknown origin) phosphorylation at T308 at 100 uM after 4 hrs by Western blotting analysis in presence of DMEM; in short: as §2
[10] = tested on: PANC-1; test: Induction of apoptosis in human PANC1 cells in nutrient-deprived medium assessed as disruption of cell organelles at 1 uM after 24 hrs by phase contrast microscopy relative to control; type: functional, cell-based
In short: (§3)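 Cells were seeded at 1 × 10^6 per 60 mm dish and allowed to attach for 24 h. They were washed twice and treated with 1 µM in DMEM or NDM for 24 h. EB/AO dye mixture (100 µg/ml each, in PBS) was added, and cells were imaged in fluorescent and phase-contrast modes at 40× objective. AO marks viable cells green; EB marks late apoptotic/necrotic cells red.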

[11] = tested on: PANC-1; test: Induction of apoptosis in human PANC1 cells in nutrient-deprived medium assessed as rupture of cell membrane at 1 uM after 24 hrs by phase contrast microscopy relative to control; type: functional, cell-based; in short: as §3
[12] = tested on: PANC-1; test: Induction of apoptosis in human PANC1 cells in nutrient-deprived medium assessed as cell swelling at 1 uM after 24 hrs by phase contrast microscopy relative to control; type: functional, cell-based; in short: as §3
[13] = tested on: PANC-1; test: Induction of apoptosis in human PANC1 cells in nutrient-deprived medium assessed as late apoptotic and necrotic cells at 1 uM after 24 hrs by ethidium bromide/acridine orange staining-based fluorescence microscopy relative to control; type: functional, cell-based; in short: as §3
[14] = tested on: PANC-1; test: Cytotoxicity against human PANC1 cells after 24 hrs by WST-8 assay in presence of DMEM; type: functional, cell-based; in short: as §1

Row | SMILES | PC50 [1] [µM] | other results
1 | N/C(=N\NC(=S)N1CCCCCC1)c1ccccn1 | 1.4 | 
2 | Cc1ccnc(/C(N)=N/NC(=S)N2CCCCC2)c1 | 1.8 | 
3 | N/C(=N\NC(=S)N1CCOCC1)c1ccccn1 | 1.6 | 
4 | COc1cc(C[C@H]2C(=O)OC[C@@H]2Cc2ccc(OC)c(OC)c2)ccc1O [ARCTIGENIN] | 0.85 | 
5 | N/C(=N\NC(=S)N1CCSCC1)c1ccccn1 | 1.9 | 
6 | CC(=O)O[C@H]1C(=O)[C@@]2(C)[C@H]([C@H](OC(=O)c3ccccc3)[C@]3(O)C[C@H](OC(=O)[C@H](O)[C@@H](NC(=O)c4ccccc4)c4ccccc4)C(C)=C1C3(C)C)[C@]1(OC(C)=O)CO[C@@H]1C[C@@H]2O [PACLITAXEL] | >200 | 
7 | Cc1ccnc(/C(N)=N/NC(=S)N2CCN(c3ccccn3)CC2)c1 | 0.68 | 
8 | Cc1ccnc(/C(N)=N/NC(=S)N2CCSCC2)c1 | 1.9 | 
9 | Cc1ccnc(/C(N)=N/NC(=S)N2CCCC2)c1 | 0.37 | Ratio [2]: 2
10 | Cc1ccnc(/C(N)=N/NC(=S)N2CCCCCC2)c1 | 1.7 | 
11 | N/C(=N\NC(=S)N1CCCC1)c1ccccn1 | 0.78 | 
12 | N/C(=N\NC(=S)N1CCN(c2ccccn2)CC1)c1ccccn1 | 0.78 | Activity [3]: Active; Activity [4]: Dose-dependent effect; Activity [5]: Dose-dependent effect; inhibition [6]: inactive; inhibition [7]: inactive; inhibition [8]: inactive; inhibition [9]: inactive; Activity [10]: Active; Activity [11]: Active; Activity [12]: Active; Activity [13]: Active
13 | N/C(=N\NC(=S)N1CCCCC1)c1ccccn1 | 1.6 | 
14 | Nc1ccn([C@@H]2O[C@H](CO)[C@@H](O)C2(F)F)c(=O)n1 [GEMCITABINE] | >200 | Activity [14]: inactive
15 | Cc1ccnc(/C(N)=N/NC(=S)N2CCOCC2)c1 | 1.8 | 

— ChEMBL document CHEMBL3102794, “Discovery of 2-pyridineformamide thiosemicarbazones as potent antiausterity agents” (2014)
